Results: ChEMBL document CHEMBL3271959, “Comparative stereochemistry in the aziridine ring openings of N-methylmitomycin A and 7-methoxy-1,2-(N-methylaziridino)mitosene” (J Med Chem, 1977)
Calls of active or inactive are those of the source. The rule behind the calls is not given here.

Legend:
[1] = test system: Enterobacteria phage lambda; experiment: Induction of lambda phage lytic activity in Escherichia coli W1709(lambda) assessed as ratio of plaques in treated culture to control at 3.1 ug/ml preincubated for 90 mins followed by heart infusion broth and glucose addition measured after 120 mins; assay type: functional
[2] = test system: Enterobacteria phage lambda; experiment: Induction of lambda phage lytic activity in Escherichia coli W1709(lambda) assessed as ratio of plaques in treated culture to control at 0.8 ug/ml preincubated for 90 mins followed by heart infusion broth and glucose addition measured after 120 mins; assay type: functional
[3] = test system: Escherichia coli; experiment: Toxicity in Escherichia coli W1709(lambda) at 0.2 ug/ml; assay type: organism-based; settings: in vivo
Outline: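 Screened for induction of lytic activity by lambda-bacteriophage lysogenic in Escherichia coli, at 3.1, 0.8, 0.2, 0.05, 0.0125 and 0.003 ug/mL. The read-out was the ratio of plaques induced by the test compound to plaques in an untreated control. Wells where the compound was toxic to the culture were scored "T" instead of a ratio.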

[4] = test system: P388; experiment: Antitumor activity against mouse P388 cells allografted in CDF1 mouse assessed as effect on median survival time at 0.2 mg/kg/day administered qd on day 1 and 5 relative to control; assay type: functional
Outline: (§1)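 Male CDF1 mice were implanted intraperitoneally with 10^6 P388 ascites cells. Treatment was given once daily on days 1 and 5 only. Groups were six mice each. Median survival time was taken for each group.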

[5] = test system: P388; experiment: Antitumor activity against mouse P388 cells allografted in CDF1 mouse assessed as mouse survival at 3.2 mg/kg/day administered qd on day 1 and 5 measured on day 5; assay type: functional, organism-based; outline: as §1
[6] = test system: P388; experiment: Antitumor activity against mouse P388 cells allografted in CDF1 mouse assessed as mouse survival at 1.6 mg/kg/day administered qd on day 1 and 5 measured on day 5; assay type: functional, organism-based; outline: as §1
[7] = test system: P388; experiment: Antitumor activity against mouse P388 cells allografted in CDF1 mouse assessed as mouse survival at 0.1 mg/kg/day administered qd on day 1 and 5 measured on day 5; assay type: functional, organism-based; outline: as §1
[8] = test system: P388; experiment: Antitumor activity against mouse P388 cells allografted in CDF1 mouse assessed as effect on median survival time at 1.6 mg/kg/day administered qd on day 1 and 5 relative to control; assay type: functional; outline: as §1
[9] = test system: Enterobacteria phage lambda; experiment: Induction of lambda phage lytic activity in Escherichia coli W1709(lambda) assessed as ratio of plaques in treated culture to control at 0.003 ug/ml preincubated for 90 mins followed by heart infusion broth and glucose addition measured after 120 mins; assay type: functional
[10] = test system: P388; experiment: Antitumor activity against mouse P388 cells allografted in CDF1 mouse assessed as effect on median survival time at 0.1 mg/kg/day administered qd on day 1 and 5 relative to control; assay type: functional; outline: as §1
[11] = test system: P388; experiment: Antitumor activity against mouse P388 cells allografted in CDF1 mouse assessed as mouse survival at 0.4 mg/kg/day administered qd on day 1 and 5 measured on day 30; assay type: functional, organism-based; outline: as §1
[12] = test system: Mus musculus; experiment: Toxicity in CDF1 mouse allografted with mouse P388 cells assessed as change in weight at 3.2 mg/kg/day administered qd on day 1 and 5 (reference value: 3.4 g); assay type: organism-based; settings: in vivo; outline: as §1
[13] = test system: Mus musculus; experiment: Toxicity in CDF1 mouse allografted with mouse P388 cells assessed as change in weight at 1.6 mg/kg/day administered qd on day 1 and 5 (reference value: 3.4 g); assay type: organism-based; settings: in vivo; outline: as §1
[14] = test system: P388; experiment: Antitumor activity against mouse P388 cells allografted in CDF1 mouse assessed as mouse survival at 0.4 mg/kg/day administered qd on day 1 and 5 measured on day 5; assay type: functional, organism-based; outline: as §1
[15] = test system: P388; experiment: Antitumor activity against mouse P388 cells allografted in CDF1 mouse assessed as mouse survival at 0.1 mg/kg/day administered qd on day 1 and 5 measured on day 30; assay type: functional, organism-based; outline: as §1
[16] = test system: P388; experiment: Antitumor activity against mouse P388 cells allografted in CDF1 mouse assessed as mouse survival at 1.6 mg/kg/day administered qd on day 1 and 5 measured on day 30; assay type: functional, organism-based; outline: as §1
[17] = test system: Mus musculus; experiment: Toxicity in CDF1 mouse allografted with mouse P388 cells assessed as change in weight at 0.2 mg/kg/day administered qd on day 1 and 5 (reference value: 3.4 g); assay type: organism-based; settings: in vivo; outline: as §1
[18] = test system: Enterobacteria phage lambda; experiment: Induction of lambda phage lytic activity in Escherichia coli W1709(lambda) assessed as ratio of plaques in treated culture to control at 0.05 ug/ml preincubated for 90 mins followed by heart infusion broth and glucose addition measured after 120 mins; assay type: functional
[19] = test system: Mus musculus; experiment: Toxicity in CDF1 mouse allografted with mouse P388 cells assessed as change in weight at 0.4 mg/kg/day administered qd on day 1 and 5 (reference value: 3.4 g); assay type: organism-based; settings: in vivo; outline: as §1
[20] = test system: P388; experiment: Antitumor activity against mouse P388 cells allografted in CDF1 mouse assessed as mouse survival at 0.2 mg/kg/day administered qd on day 1 and 5 measured on day 5; assay type: functional, organism-based; outline: as §1
[21] = test system: Mus musculus; experiment: Toxicity in CDF1 mouse allografted with mouse P388 cells assessed as change in weight at 0.1 mg/kg/day administered qd on day 1 and 5 (reference value: 3.4 g); assay type: organism-based; settings: in vivo; outline: as §1
[22] = test system: P388; experiment: Antitumor activity against mouse P388 cells allografted in CDF1 mouse assessed as mouse survival at 0.8 mg/kg/day administered qd on day 1 and 5 measured on day 5; assay type: functional, organism-based; outline: as §1
[23] = test system: P388; experiment: Antitumor activity against mouse P388 cells allografted in CDF1 mouse assessed as effect on median survival time at 3.2 mg/kg/day administered qd on day 1 and 5 relative to control; assay type: functional; outline: as §1
[24] = test system: Mus musculus; experiment: Toxicity in CDF1 mouse allografted with mouse P388 cells assessed as change in weight at 0.8 mg/kg/day administered qd on day 1 and 5 (reference value: 3.4 g); assay type: organism-based; settings: in vivo; outline: as §1
[25] = test system: Escherichia coli; experiment: Toxicity in Escherichia coli W1709(lambda) at 0.05 ug/ml; assay type: organism-based; settings: in vivo
[26] = test system: P388; experiment: Antitumor activity against mouse P388 cells allografted in CDF1 mouse assessed as effect on median survival time at 0.8 mg/kg/day administered qd on day 1 and 5 relative to control; assay type: functional; outline: as §1
[27] = test system: Enterobacteria phage lambda; experiment: Induction of lambda phage lytic activity in Escherichia coli W1709(lambda) assessed as ratio of plaques in treated culture to control at 0.0125 ug/ml preincubated for 90 mins followed by heart infusion broth and glucose addition measured after 120 mins; assay type: functional
[28] = test system: P388; experiment: Antitumor activity against mouse P388 cells allografted in CDF1 mouse assessed as mouse survival at 0.2 mg/kg/day administered qd on day 1 and 5 measured on day 30; assay type: functional, organism-based; outline: as §1
[29] = test system: P388; experiment: Antitumor activity against mouse P388 cells allografted in CDF1 mouse assessed as effect on median survival time at 0.4 mg/kg/day administered qd on day 1 and 5 relative to control; assay type: functional; outline: as §1
[30] = test system: Escherichia coli; experiment: Toxicity in Escherichia coli W1709(lambda) at 0.0125 ug/ml; assay type: organism-based; settings: in vivo
[31] = test system: P388; experiment: Antitumor activity against mouse P388 cells allografted in CDF1 mouse assessed as mouse survival at 0.8 mg/kg/day administered qd on day 1 and 5 measured on day 30; assay type: functional, organism-based; outline: as §1
[32] = test system: P388; experiment: Antitumor activity against mouse P388 cells allografted in CDF1 mouse assessed as mouse survival at 3.2 mg/kg/day administered qd on day 1 and 5 measured on day 30; assay type: functional, organism-based; outline: as §1
[33] = test system: Enterobacteria phage lambda; experiment: Induction of lambda phage lytic activity in Escherichia coli W1709(lambda) assessed as ratio of plaques in treated culture to control at 0.2 ug/ml preincubated for 90 mins followed by heart infusion broth and glucose addition measured after 120 mins; assay type: functional
[34] = test system: Escherichia coli; experiment: Toxicity in Escherichia coli W1709(lambda) at 3.1 ug/ml; assay type: organism-based; settings: in vivo
[35] = test system: P388; experiment: Antitumor activity against mouse P388 cells allografted in CDF1 mouse assessed as mouse survival at 6.4 mg/kg/day administered qd on day 1 and 5 measured on day 30; assay type: functional, organism-based; outline: as §1
[36] = test system: P388; experiment: Antitumor activity against mouse P388 cells allografted in CDF1 mouse assessed as mouse survival at 6.4 mg/kg/day administered qd on day 1 and 5 measured on day 5; assay type: functional, organism-based; outline: as §1
[37] = test system: Escherichia coli; experiment: Toxicity in Escherichia coli W1709(lambda) at 0.8 ug/ml; assay type: organism-based; settings: in vivo
[38] = test system: P388; experiment: Antitumor activity against mouse P388 cells allografted in CDF1 mouse assessed as effect on median survival time at 6.4 mg/kg/day administered qd on day 1 and 5 relative to control; assay type: functional; outline: as §1
[39] = test system: Mus musculus; experiment: Toxicity in CDF1 mouse allografted with mouse P388 cells assessed as change in weight at 6.4 mg/kg/day administered qd on day 1 and 5 (reference value: 3.4 g); assay type: organism-based; settings: in vivo; outline: as §1

| Structure (SMILES) | T/C [1] | T/C [2] | T/C [4] | Activity [5] | Activity [6] | T/C [8] | T/C [9] | Activity [11] | Activity [12] | Activity [13] | Activity [14] | Activity [16] | Activity [17] | T/C [18] | Activity [19] | Activity [20] | Activity [22] | T/C [23] | Activity [24] | T/C [27] | further results |
| --- | --- | --- | --- | --- | --- | --- | --- | --- | --- | --- | --- | --- | --- | --- | --- | --- | --- | --- | --- | --- | --- |
| COC1=C(C)C(=O)c2c(c(COC(N)=O)c3n2CCC3O)C1=O (racemic) | 6.9 | 2.9 | – | – | – | – | – | – | – | – | – | – | – | – | – | – | – | – | – | – | – |
| CO[C@@]12[C@H](COC(N)=O)C3=C(C(=O)C(C)=C(N)C3=O)N1C[C@@H]1N[C@@H]12 [MITOMYCIN] | – | – | 125% | Active | Active | 175% | 2.7 | inactive | -2.3 g | 0.1 g | Active | inactive | 0.3 g | 17.6 | 0 g | Active | Active | 270% | -0.8 g | 6.6 | Activity [3]: Toxic; Activity [7]: Active; T/C [10]: 120%; Activity [15]: inactive; Activity [21]: 0 g; Activity [25]: Toxic; T/C [26]: 175%; Activity [28]: inactive; T/C [29]: 130% |
| COC1=C(C)C(=O)C2=C(C1=O)[C@@H](COC(N)=O)[C@@]1(OC)[C@H]3N[C@H]3CN21 [MITOMYCIN A] | – | – | 130% | Active | Active | 165% | 7.4 | inactive | -2.1 g | -3.1 g | Active | inactive | 0.1 g | – | -0.4 g | Active | Active | 180% | -2.6 g | 31.1 | Activity [30]: Toxic; Activity [7]: Active; Activity [31]: inactive; T/C [10]: 120%; Activity [15]: inactive; Activity [21]: 0.3 g; Activity [32]: inactive; Activity [25]: Toxic; T/C [26]: 155%; Activity [28]: inactive; T/C [29]: 140% |
| CN[C@@H]1Cn2c3c(c(COC(N)=O)c2[C@@H]1O)C(=O)C(OC)=C(C)C3=O (relative stereo) | 22.4 | 4.4 | – | – | – | – | – | – | – | – | – | – | – | – | – | – | – | – | – | – | T/C [33]: 2; Activity [34]: Toxic |
| COC1=C(C)C(=O)c2c(c(COC(N)=O)c3n2C[C@H]2[C@@H]3N2C)C1=O (some centres not stated) | 35.4 | 38.8 | – | – | – | – | 0.8 | – | – | – | – | – | – | 3.4 | – | – | – | – | – | 3 | Activity [34]: Toxic |
| COC1=C(C)C(=O)C2=C(C1=O)[C@@H](COC(N)=O)[C@@]1(OC)[C@@H]3[C@H](CN21)N3C (some centres not stated) [N-METHYL-MITOMYCIN A] | – | – | 115% | Active | Active | 145% | 1.8 | inactive | -3.1 g | -1.6 g | Active | inactive | 0.3 g | 8.2 | 0.9 g | Active | Active | 180% | -0.3 g | 3.7 | T/C [33]: 21.2; Activity [35]: inactive; Activity [31]: inactive; Activity [36]: Active; Activity [37]: Toxic; T/C [38]: 165%; T/C [26]: 145%; Activity [39]: -2.4 g; Activity [28]: inactive; T/C [29]: 130% |
| CN[C@@H]1Cn2c3c(c(COC(N)=O)c2[C@H]1O)C(=O)C(OC)=C(C)C3=O (relative stereo) | 7 | 2.4 | – | – | – | – | – | – | – | – | – | – | – | – | – | – | – | – | – | – | – |
